ChEMBL document CHEMBL3259667, “Bis-aryloxadiazoles as effective activators of the aryl hydrocarbon receptor” (Bioorg Med Chem Lett, 2014)

Columns and labels:
Type in all cases: cell-based
[1] = target: T1, Aryl hydrocarbon receptor (Mus musculus, UniProt P30561); test: Agonist activity at AHR in mouse HC11 cells assessed as upregulation of Cyp1a1 gene expression at 10 uM after 48 hrs by RT-PCR analysis relative to control; details: hc11, 48 h
T1 sequence (P30561 whole entry): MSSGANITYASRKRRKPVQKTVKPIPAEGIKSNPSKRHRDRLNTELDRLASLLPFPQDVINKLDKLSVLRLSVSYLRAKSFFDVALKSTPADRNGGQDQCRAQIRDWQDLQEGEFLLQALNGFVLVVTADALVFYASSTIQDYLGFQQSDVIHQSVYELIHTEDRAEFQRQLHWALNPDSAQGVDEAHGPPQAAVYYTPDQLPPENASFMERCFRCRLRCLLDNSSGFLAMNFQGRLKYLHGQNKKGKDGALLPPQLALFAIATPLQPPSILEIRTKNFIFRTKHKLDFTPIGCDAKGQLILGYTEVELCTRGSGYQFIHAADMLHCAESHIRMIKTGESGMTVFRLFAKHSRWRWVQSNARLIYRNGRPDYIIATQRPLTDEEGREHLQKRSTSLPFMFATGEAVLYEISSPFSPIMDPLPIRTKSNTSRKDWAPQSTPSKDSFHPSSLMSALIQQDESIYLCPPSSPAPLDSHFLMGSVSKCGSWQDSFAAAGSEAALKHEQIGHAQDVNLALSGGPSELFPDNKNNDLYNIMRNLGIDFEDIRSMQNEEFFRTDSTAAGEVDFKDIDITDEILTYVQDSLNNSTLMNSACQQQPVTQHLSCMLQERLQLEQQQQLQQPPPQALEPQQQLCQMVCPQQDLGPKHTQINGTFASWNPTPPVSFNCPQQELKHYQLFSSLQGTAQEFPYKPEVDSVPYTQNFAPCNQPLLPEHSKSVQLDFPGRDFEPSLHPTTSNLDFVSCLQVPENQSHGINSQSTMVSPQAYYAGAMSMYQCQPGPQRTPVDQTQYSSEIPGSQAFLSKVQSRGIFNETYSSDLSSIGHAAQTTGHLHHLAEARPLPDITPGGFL
Outline: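 HC11 mammary epithelial cells were exposed for 48 hours to 10 μM compound. Expression of the AHR target gene Cyp1a1 served as the activity read-out.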

[2] = target: T1, Aryl hydrocarbon receptor; test: Agonist activity at AHR in FVB/N mouse primary mammary epithelial cells assessed as upregulation of desmoglein-3 protein level at 10 uM after 144 hrs by Western blot analysis in presence of FGF2; details: epithelial cell
[3] = target: T1, Aryl hydrocarbon receptor; test: Agonist activity at AHR in FVB/N mouse primary mammary epithelial cells assessed as upregulation of desmoglein-3 protein level at 10 nM after 144 hrs by Western blot analysis in presence of FGF2; details: epithelial cell, 0.01 µM

Row | SMILES | Activity [1] | Activity [2] | Activity [3]
1 | COC(=O)Oc1ccc(-c2nc(-c3ccccc3)no2)c([N+](=O)[O-])c1 | 0.39% | – | –
2 | O=[N+]([O-])c1cc(C(F)(F)F)ccc1-c1nc(-c2ccccc2)no1 | 0.36% | – | –
3 | Nc1cc(Cl)ccc1-c1nc(-c2ccccc2)no1 | 638.8% | Active | –
4 | C=CCOc1ccc(-c2noc(-c3ccc(Cl)cc3N)n2)cc1 | 0.62% | – | –
5 | FC(F)(F)c1cccc(-c2noc(-c3ccc(Cl)cc3Cl)n2)c1 | 1.84% | Not Active | –
6 | O=C(O)c1cccc(-c2noc(-c3ccccc3F)n2)c1 [ATALUREN] | 3.71% | – | –
7 | CC(=O)Oc1ccc(-c2nc(-c3ccncc3)no2)c([N+](=O)[O-])c1 | 0.35% | – | –
8 | Clc1cccc(-c2noc(-c3ccc(Cl)cc3Cl)n2)c1 | 1.59% | – | –
9 | Clc1ccc(-c2nc(-c3ccccc3Cl)no2)c(Cl)c1 | 5.91% | – | –
10 | O=[N+]([O-])c1cc(Cl)ccc1-c1nc(-c2ccncc2)no1 | 8.25% | – | –
11 | C#CCOc1ccc(-c2noc(-c3ccc(Cl)cc3Cl)n2)cc1 | 0.66% | – | –
12 | C#CCOc1ccc(-c2noc(-c3ccc(Cl)cc3[N+](=O)[O-])n2)cc1 | 0.29% | – | –
13 | Clc1ccc(-c2nc(-c3ccccc3)no2)c(Cl)c1 | 128.53% | Active | –
14 | Clc1cc2c(cc1Cl)Oc1cc(Cl)c(Cl)cc1O2 [2,3,7,8-TETRACHLORODIBENZO-P-DIOXIN] | – | – | Active
15 | O=[N+]([O-])c1cc(F)ccc1-c1nc(-c2ccccc2)no1 | 122.64% | Active | –
16 | COc1ccc(-c2nc(-c3ccccc3)no2)c([N+](=O)[O-])c1 | 0.42% | – | –
17 | Clc1ccc(-c2nc(-c3ccncc3)no2)c(Cl)c1 | 0.37% | – | –
18 | Clc1ccc(-c2noc(-c3ccc(Cl)cc3Cl)n2)cc1 | 8.15% | – | –
19 | Clc1ccc(-c2nc(-c3ccncc3)no2)c(Cl)c1Cl | 0.53% | – | –
20 | C#CCOc1ccc(-c2noc(-c3ccc(Cl)cc3N)n2)cc1 | 0.38% | – | –
21 | COC(=O)c1cccc(-c2noc(-c3ccccc3F)n2)c1 | 0.29% | – | –
22 | COC(=O)c1cccc(-c2noc(-c3ccc(Cl)cc3Cl)n2)c1 | 0.18% | – | –
23 | Nc1cc(C(F)(F)F)ccc1-c1nc(-c2ccccc2)no1 | 58.63% | Active | –
24 | C#CCOc1ccc(-c2nc(-c3ccccc3)no2)c([N+](=O)[O-])c1 | 2.43% | – | –
25 | Clc1ccc(-c2nc(-c3ccccc3)no2)c(Cl)c1Cl | 25.79% | Not Active | –
26 | O=[N+]([O-])c1cc(O)ccc1-c1nc(-c2ccccc2)no1 | 0.25% | – | –
